In ChEMBL document CHEMBL1139367, “A novel histone acetyltransferase inhibitor modulating Gcn5 network: cyclopentylidene-[4-(4'-chlorophenyl)thiazol-2-yl)hydrazone” (2009):
The source made the active and inactive calls. The calls are words filed in the database; no cut-off is given here.

Assays:
[1] = target: Histone acetyltransferase KAT2A (Homo sapiens) (UniProt Q92830); assay: Inhibition of human recombinant Gcn5 assessed as reduction in acetylated histone H3 level at 0.2 mM by Western blot analysis
Histone acetyltransferase KAT2A (Homo sapiens), sequence (Q92830 2-837 limits assumed): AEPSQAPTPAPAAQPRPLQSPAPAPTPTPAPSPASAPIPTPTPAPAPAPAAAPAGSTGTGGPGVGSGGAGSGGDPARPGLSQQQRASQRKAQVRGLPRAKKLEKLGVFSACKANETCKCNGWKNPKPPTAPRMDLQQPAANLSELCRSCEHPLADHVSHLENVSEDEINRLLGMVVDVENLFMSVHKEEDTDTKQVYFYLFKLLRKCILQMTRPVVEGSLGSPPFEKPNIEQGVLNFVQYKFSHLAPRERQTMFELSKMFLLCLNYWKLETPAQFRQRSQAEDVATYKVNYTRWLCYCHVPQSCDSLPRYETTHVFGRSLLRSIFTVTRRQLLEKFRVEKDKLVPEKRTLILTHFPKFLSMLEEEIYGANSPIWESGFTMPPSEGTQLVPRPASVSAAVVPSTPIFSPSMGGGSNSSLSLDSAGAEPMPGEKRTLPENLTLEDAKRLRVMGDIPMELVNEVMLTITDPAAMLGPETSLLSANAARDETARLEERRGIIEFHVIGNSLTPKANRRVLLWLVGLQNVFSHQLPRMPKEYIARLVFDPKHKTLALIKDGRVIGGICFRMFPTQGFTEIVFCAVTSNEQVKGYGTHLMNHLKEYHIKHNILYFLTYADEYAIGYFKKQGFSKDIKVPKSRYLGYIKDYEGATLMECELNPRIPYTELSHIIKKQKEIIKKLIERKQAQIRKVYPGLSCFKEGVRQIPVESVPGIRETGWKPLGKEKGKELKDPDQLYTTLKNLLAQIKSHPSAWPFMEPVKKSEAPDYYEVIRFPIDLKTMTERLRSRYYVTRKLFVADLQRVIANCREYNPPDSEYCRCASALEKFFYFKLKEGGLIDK
In short: (§1)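 Tube reaction of human recombinant Gcn5 (50 ng) with 1 mM acetyl-CoA and histone H3 (100 or 200 ng). Buffer: 50 mM Tris-HCl pH 8.0, 0.1 mM EDTA, 50 mM KCl, 1 mM DTT, 5% glycerol. Incubated 1 h at 28 °C with or without compound, then 15% SDS-PAGE and blotting. Blots were probed serially with anti-acetyl-lysine and anti-acetyl-H3 antibodies.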

[2] = target: Histone acetyltransferase KAT2A (Homo sapiens) (UniProt Q92830); assay: Inhibition of human recombinant Gcn5 assessed as reduction in acetylated histone H3 level at 0.2 mM by Western blot analysis in presence of histone H3; in short: as §1
[3] = test system: Saccharomyces cerevisiae; assay: Growth inhibition of Saccharomyces cerevisiae gcn5delta mutant at 0.2 to 1 mM after 48 hrs at 28 degC by growth spot assay; assay type: functional, organism-based
In short: (§2)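 Exponentially growing yeast cells at 0.2 OD/mL were serially diluted 1/5. They were spotted on solid YEPD (2% agar) containing 1% DMSO, with compound added from a 100 mM DMSO stock at increasing concentrations. Plates were incubated at 28 °C. Each mutant was compared with its isogenic wild type (S288c, YMK986 or SB819).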

[4] = test system: Saccharomyces cerevisiae; assay: Growth inhibition of Saccharomyces cerevisiae gcn5E173H mutant at 0.2 to 1 mM after 48 hrs at 28 degC by growth spot assay; assay type: functional, organism-based; in short: as §2
[5] = test system: Saccharomyces cerevisiae; assay: Growth inhibition of Saccharomyces cerevisiae SB0-deltabr mutant at 0.2 to 1 mM after 48 hrs at 28 degC by growth spot assay; assay type: functional, organism-based; in short: as §2
[6] = test system: Saccharomyces cerevisiae; assay: Growth inhibition of wild type wild type Saccharomyces cerevisiae SB819 at 0.2 to 1 mM after 48 hrs at 28 degC by growth spot assay; assay type: functional, organism-based; in short: as §2
[7] = target: Histone acetyltransferase KAT2A (Homo sapiens) (UniProt Q92830); assay: Inhibition of human recombinant Gcn5 assessed as reduction in acetylated histone H3 level at 0.8 mM by Western blot analysis; in short: as §1
[8] = target: Histone acetyltransferase KAT2A (Homo sapiens) (UniProt Q92830); assay: Inhibition of human recombinant Gcn5 assessed as reduction in acetylated histone H3 level at 0.8 mM by Western blot analysis in presence of 200 ng histone H3; in short: as §1
[9] = target: Histone acetyltransferase KAT2A (Homo sapiens) (UniProt Q92830); assay: Inhibition of human recombinant Gcn5 assessed as reduction in acetylated histone H3 level at 0.8 mM by Western blot analysis in presence of increased concentration of acetyl-CoA
[10] = test system: Saccharomyces cerevisiae; assay: Decrease in global histone H3 acetylation in wild type Saccharomyces cerevisiae S288C at 0.8 mM after 24 hrs at 28 degC by hybridization assay; assay type: functional; design: scale not given: the % may be the effect or the level left
In short: (§3)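 Wild-type S288c yeast grown 24 h at 28 °C in YEPD with 1% DMSO, with or without compound added to the medium. Bulk proteins were extracted by an alkaline protocol, run on 15% SDS-PAGE and blotted. Blots were probed for acetylated H3, H4 and H3-K14Ac, with ECL detection. Signals were normalized to Ada2p and quantified densitometrically.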

[11] = test system: Saccharomyces cerevisiae; assay: Reduction of global histone H4 acetylation in wild type Saccharomyces cerevisiae S288C at 0.8 mM after 24 hrs at 28 degC by hybridization assay; assay type: functional, organism-based; in short: as §3
[12] = test system: Saccharomyces cerevisiae; assay: Inhibition of histone H3 acetylation at H3-AcK14 site in wild type Saccharomyces cerevisiae S288C at 0.8 mM after 24 hrs at 28 degC by hybridization assay; assay type: functional, organism-based; in short: as §3
[13] = test system: Saccharomyces cerevisiae; assay: Inhibition of global histone H3 acetylation in Saccharomyces cerevisiae gcn5delta mutant at 0.8 mM after 24 hrs at 28 degC by hybridization assay; assay type: functional, organism-based
[14] = test system: Saccharomyces cerevisiae; assay: Inhibition of histone H3 acetylation at H3-AcK14 site in Saccharomyces cerevisiae gcn5delta mutant at 0.8 mM after 24 hrs at 28 degC by hybridization assay; assay type: functional, organism-based

Activity [1]	Activity [2]	Activity [7]	Activity [8]	Activity [9]	SMILES	Activity [3]	Activity [4]	Activity [5]	Activity [6]	Activity [10]	Activity [11]	Activity [12]	Activity [13]	Activity [14]
Active	Active	–	–	–	C=CC/C=C\C/C=C\CCCCCCCc1cccc(O)c1C(=O)O	–	–	–	–	–	–	–	–	–
–	–	Active	inactive	Active	Clc1ccc(-c2csc(NN=C3CCCC3)n2)cc1	Active	Active	inactive	inactive	30%	inactive	Active	Active	Active
